According to ChEMBL document CHEMBL1177647, “Synthesis and characterization of novel phenylindoles as potential probes for imaging of β-amyloid plaques in the brain” (Bioorg Med Chem, 2010):

Legend:
[1] = Displacement of [125I]IMPY from amyloid beta42 by gamma counting
[2] = test system: Brain; test: In vivo binding affinity to amyloid beta 42 in mouse brain by neuropathological staining; type: ADME, organism-based
[3] = test system: Brain; test: Biodistribution in ddY mouse brain at 0.2 to 0.4 uCi, iv after 10 mins; type: ADME, organism-based; settings: in vivo
Summary of the method: (§1)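 Radiotracer (0.2–0.4 μCi) given as a single tail-vein injection of 100 μL saline containing 10 μL ethanol to normal ddY mice (5 weeks old, 25–30 g). Mice were sacrificed at set times after injection. Organs were excised and weighed, and radioactivity was counted in an automatic gamma counter.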

[4] = test system: Kidney; test: Biodistribution in ddY mouse kidney at 0.2 to 0.4 uCi, iv after 30 mins; type: ADME, organism-based; settings: in vivo, 0.5 h; summary of the method: as §1
[5] = test system: Spleen; test: Biodistribution in ddY mouse spleen at 0.2 to 0.4 uCi, iv after 2 mins; type: ADME, organism-based; settings: in vivo; summary of the method: as §1
[6] = test system: Heart; test: Biodistribution in ddY mouse heart at 0.2 to 0.4 uCi, iv after 2 mins; type: ADME, organism-based; settings: in vivo; summary of the method: as §1
[7] = test system: Stomach; test: Biodistribution in ddY mouse stomach at 0.2 to 0.4 uCi, iv after 30 mins measured per gram of organ; type: ADME, organism-based; settings: in vivo, 0.5 h; summary of the method: as §1
[8] = test system: Kidney; test: Biodistribution in ddY mouse kidney at 0.2 to 0.4 uCi, iv after 10 mins; type: ADME, organism-based; settings: in vivo; summary of the method: as §1
[9] = test system: Brain; test: Biodistribution in ddY mouse brain at 0.2 to 0.4 uCi, iv after 30 mins; type: ADME, organism-based; settings: in vivo, 0.5 h; summary of the method: as §1
[10] = test system: Intestine; test: Biodistribution in ddY mouse intestine at 0.2 to 0.4 uCi, iv after 60 mins; type: ADME, organism-based; settings: in vivo, 1 h; summary of the method: as §1
[11] = test system: Kidney; test: Biodistribution in ddY mouse kidney at 0.2 to 0.4 uCi, iv after 2 mins; type: ADME, organism-based; settings: in vivo; summary of the method: as §1
[12] = test system: Pancreas; test: Biodistribution in ddY mouse pancreas at 0.2 to 0.4 uCi, iv after 2 mins; type: ADME, organism-based; settings: in vivo; summary of the method: as §1
[13] = test system: Pancreas; test: Biodistribution in ddY mouse pancreas at 0.2 to 0.4 uCi, iv after 60 mins; type: ADME, organism-based; settings: in vivo, 1 h; summary of the method: as §1
[14] = test system: Brain; test: Biodistribution in ddY mouse brain at 0.2 to 0.4 uCi, iv after 60 mins; type: ADME, organism-based; settings: in vivo, 1 h; summary of the method: as §1
[15] = test system: Spleen; test: Biodistribution in ddY mouse spleen at 0.2 to 0.4 uCi, iv after 60 mins; type: ADME, organism-based; settings: in vivo, 1 h; summary of the method: as §1
[16] = test system: Intestine; test: Biodistribution in ddY mouse intestine at 0.2 to 0.4 uCi, iv after 2 mins; type: ADME, organism-based; settings: in vivo; summary of the method: as §1
[17] = test system: Blood; test: Biodistribution in ddY mouse blood at 0.2 to 0.4 uCi, iv after 2 mins; type: ADME, organism-based; settings: in vivo; summary of the method: as §1
[18] = test system: Pancreas; test: Biodistribution in ddY mouse pancreas at 0.2 to 0.4 uCi, iv after 30 mins; type: ADME, organism-based; settings: in vivo, 0.5 h; summary of the method: as §1
[19] = test system: Heart; test: Biodistribution in ddY mouse heart at 0.2 to 0.4 uCi, iv after 30 mins; type: ADME, organism-based; settings: in vivo, 0.5 h; summary of the method: as §1
[20] = test system: Intestine; test: Biodistribution in ddY mouse intestine at 0.2 to 0.4 uCi, iv after 30 mins; type: ADME, organism-based; settings: in vivo, 0.5 h; summary of the method: as §1
[21] = test system: Blood; test: Biodistribution in ddY mouse blood at 0.2 to 0.4 uCi, iv after 60 mins; type: ADME, organism-based; settings: in vivo, 1 h; summary of the method: as §1
[22] = test system: Spleen; test: Biodistribution in ddY mouse spleen at 0.2 to 0.4 uCi, iv after 30 mins; type: ADME, organism-based; settings: in vivo, 0.5 h; summary of the method: as §1
[23] = test system: Blood; test: Biodistribution in ddY mouse blood at 0.2 to 0.4 uCi, iv after 10 mins; type: ADME, organism-based; settings: in vivo; summary of the method: as §1
[24] = test system: Intestine; test: Biodistribution in ddY mouse intestine at 0.2 to 0.4 uCi, iv after 10 mins; type: ADME, organism-based; settings: in vivo; summary of the method: as §1
[25] = test system: Heart; test: Biodistribution in ddY mouse heart at 0.2 to 0.4 uCi, iv after 10 mins; type: ADME, organism-based; settings: in vivo; summary of the method: as §1
[26] = test system: Liver; test: Biodistribution in ddY mouse liver at 0.2 to 0.4 uCi, iv after 30 mins; type: ADME, organism-based; settings: in vivo, 0.5 h; summary of the method: as §1
[27] = test system: Blood; test: Biodistribution in ddY mouse blood at 0.2 to 0.4 uCi, iv after 30 mins; type: ADME, organism-based; settings: in vivo, 0.5 h; summary of the method: as §1
[28] = test system: Liver; test: Biodistribution in ddY mouse liver at 0.2 to 0.4 uCi, iv after 2 mins; type: ADME, organism-based; settings: in vivo; summary of the method: as §1
[29] = test system: Liver; test: Biodistribution in ddY mouse liver at 0.2 to 0.4 uCi, iv after 10 mins; type: ADME, organism-based; settings: in vivo; summary of the method: as §1
[30] = test system: Stomach; test: Biodistribution in ddY mouse stomach at 0.2 to 0.4 uCi, iv after 2 mins measured per gram of organ; type: ADME, organism-based; settings: in vivo; summary of the method: as §1
[31] = test system: Liver; test: Biodistribution in ddY mouse liver at 0.2 to 0.4 uCi, iv after 60 mins; type: ADME, organism-based; settings: in vivo, 1 h; summary of the method: as §1
[32] = test system: Kidney; test: Biodistribution in ddY mouse kidney at 0.2 to 0.4 uCi, iv after 60 mins; type: ADME, organism-based; settings: in vivo, 1 h; summary of the method: as §1
[33] = test system: Stomach; test: Biodistribution in ddY mouse stomach at 0.2 to 0.4 uCi, iv after 60 mins measured per gram of organ; type: ADME, organism-based; settings: in vivo, 1 h; summary of the method: as §1
[34] = test system: Stomach; test: Biodistribution in ddY mouse stomach at 0.2 to 0.4 uCi, iv after 10 mins measured per gram of organ; type: ADME, organism-based; settings: in vivo; summary of the method: as §1
[35] = test system: Brain; test: Biodistribution in ddY mouse brain at 0.2 to 0.4 uCi, iv after 2 mins; type: ADME, organism-based; settings: in vivo; summary of the method: as §1
[36] = test system: Heart; test: Biodistribution in ddY mouse heart at 0.2 to 0.4 uCi, iv after 60 mins; type: ADME, organism-based; settings: in vivo, 1 h; summary of the method: as §1
[37] = test system: Spleen; test: Biodistribution in ddY mouse spleen at 0.2 to 0.4 uCi, iv after 10 mins; type: ADME, organism-based; settings: in vivo; summary of the method: as §1
[38] = test system: Pancreas; test: Biodistribution in ddY mouse pancreas at 0.2 to 0.4 uCi, iv after 10 mins; type: ADME, organism-based; settings: in vivo; summary of the method: as §1

Compound | Ki [1] | Drug uptake [3] | Drug uptake [4] | Drug uptake [5] | Drug uptake [6] | Drug uptake [7] | Drug uptake [8] | Drug uptake [9] | Drug uptake [10] | Drug uptake [11] | Drug uptake [12] | Drug uptake [13] | Drug uptake [14] | Drug uptake [15] | Drug uptake [16] | Drug uptake [17] | Drug uptake [18] | Drug uptake [19] | Drug uptake [20] | Drug uptake [21] | also measured
CN(C)c1ccc(-c2cc3cc(I)ccc3[nH]2)cc1 | 4.24 nM |  |  |  |  |  |  |  |  |  |  |  |  |  |  |  |  |  |  |  | Activity [2]: Not Active
CNc1ccc(-c2cc3cc(I)ccc3[nH]2)cc1 | 27 nM |  |  |  |  |  |  |  |  |  |  |  |  |  |  |  |  |  |  |  | 
Oc1ccc(-c2cc3cc(I)ccc3[nH]2)cc1 | 32.9 nM |  |  |  |  |  |  |  |  |  |  |  |  |  |  |  |  |  |  |  | 

Second part, led by results:

Ki [1] | Drug uptake [3] | Drug uptake [4] | Drug uptake [5] | Drug uptake [6] | Drug uptake [7] | Drug uptake [8] | Drug uptake [9] | Drug uptake [10] | Drug uptake [11] | Drug uptake [12] | Drug uptake [13] | Drug uptake [14] | Drug uptake [15] | Drug uptake [16] | Drug uptake [17] | Drug uptake [18] | Drug uptake [19] | Drug uptake [20] | Drug uptake [21] | Compound | also measured
 | 2.62 % ID/g | 6.77 % ID/g | 7.56 % ID/g | 12.91 % ID/g | 2.11 %ID | 9.35 % ID/g | 1.93 % ID/g | 18.98 % ID/g | 11.93 % ID/g | 5.55 % ID/g | 2.22 % ID/g | 1.82 % ID/g | 2.39 % ID/g | 1.97 % ID/g | 4.07 % ID/g | 3.57 % ID/g | 2.97 % ID/g | 11.32 % ID/g | 0.8 % ID/g | OCCOc1ccc(-c2cc3cc([125I])ccc3[nH]2)cc1 | Drug uptake [22]: 4.75 % ID/g; Drug uptake [23]: 1.6 % ID/g; Drug uptake [24]: 5.76 % ID/g; Drug uptake [25]: 5.84 % ID/g; Drug uptake [26]: 13.42 % ID/g; Drug uptake [27]: 1.26 % ID/g; Drug uptake [28]: 17.69 % ID/g; Drug uptake [29]: 16.77 % ID/g; Drug uptake [30]: 0.97 %ID; Drug uptake [31]: 8.17 % ID/g; Drug uptake [32]: 2.76 % ID/g; Drug uptake [33]: 1.62 %ID; Drug uptake [34]: 1.97 %ID; Drug uptake [35]: 2.13 % ID/g; Drug uptake [36]: 1.36 % ID/g; Drug uptake [37]: 7.09 % ID/g; Drug uptake [38]: 5.59 % ID/g
 | 1.19 % ID/g | 4.58 % ID/g | 4.13 % ID/g | 8.08 % ID/g | 17.77 %ID | 4.46 % ID/g | 0.96 % ID/g | 6.08 % ID/g | 9.49 % ID/g | 5.21 % ID/g | 2.3 % ID/g | 0.71 % ID/g | 2.24 % ID/g | 1.8 % ID/g | 6.18 % ID/g | 3.1 % ID/g | 1.87 % ID/g | 4.52 % ID/g | 3.29 % ID/g | CN(C)c1ccc(-c2cc3cc([125I])ccc3[nH]2)cc1 | Drug uptake [22]: 2.6 % ID/g; Drug uptake [23]: 4.53 % ID/g; Drug uptake [24]: 3.09 % ID/g; Drug uptake [25]: 4.82 % ID/g; Drug uptake [26]: 3.55 % ID/g; Drug uptake [27]: 3.68 % ID/g; Drug uptake [28]: 10.2 % ID/g; Drug uptake [29]: 5.14 % ID/g; Drug uptake [30]: 4.03 %ID; Drug uptake [31]: 3.24 % ID/g; Drug uptake [32]: 4.71 % ID/g; Drug uptake [33]: 16.26 %ID; Drug uptake [34]: 10.65 %ID; Drug uptake [35]: 1.19 % ID/g; Drug uptake [36]: 1.84 % ID/g; Drug uptake [37]: 3.28 % ID/g; Drug uptake [38]: 4.13 % ID/g
